Measurements published in ChEMBL document CHEMBL3124823, “1,2,3-Triazole-containing derivatives of rupestonic acid: click-chemical synthesis and antiviral activities against influenza viruses” (Eur J Med Chem, 2014).
≈ marks a conversion by molar mass, not a printed value.

Columns and labels:
Influenza B virus = assay: Antiviral activity against Influenza B virus jifang/13/97 infected in MDCK cells assessed as inhibition of virus-induced cytopathicity after 40 hrs; type: functional, organism-based; conditions: jifang/13/97, MDCK
How it was run: (§1)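 CPE reduction in MDCK cells: cells grown 24 h at 37 °C, 5% CO2, then infected and held 2 h at 37 °C before the inoculum was removed. Threefold serial drug dilutions (8 levels from 20 mg/mL DMSO stocks) were added and incubated 40 h at 37 °C. CPE inhibition was scored against cell and virus controls to give IC50. Ribavirin and oseltamivir were the controls.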

[1] = Cytotoxicity against MDCK cells after 48 hrs; type: cell-based, Canis lupus familiaris; conditions: dog, read-out: TC50
How it was run: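 MDCK cells seeded at 25000 per well and cultured 24 h at 37 °C, 5% CO2. Threefold dilutions were added to the monolayer and culture continued 48 h. Cytopathic changes were recorded by observation, and TC50 was calculated by the Reed & Muench method.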

[2] = Selectivity index, ratio of TC50 for MDCK cells to IC50 for Influenza B virus jifang/13/97; type: toxicity, cell-based; conditions: dog, read-out: Selectivity Index
How it was run: (§2)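 Selectivity index = TC50 (MDCK, 48 h visual cytotoxicity) / IC50 from the 40 h CPE-inhibition assay for the given strain.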

Influenza A virus [3] = assay: Antiviral activity against Influenza A virus A/hanfang/359/95(H3N2) infected in MDCK cells assessed as inhibition of virus-induced cytopathicity after 40 hrs; type: functional, organism-based; how it was run: as §1
Influenza A virus [4] = assay: Antiviral activity against Influenza A virus (A/FM/1/1947(H1N1)) infected in MDCK cells assessed as inhibition of virus-induced cytopathicity after 40 hrs; type: functional, organism-based; conditions: A/Fort Monmouth/1/1947(H1N1); how it was run: as §1
[5] = Selectivity index, ratio of TC50 for MDCK cells to IC50 for Influenza A virus (A/FM/1/1947(H1N1)); type: toxicity, cell-based; conditions: dog, read-out: Selectivity Index; how it was run: as §2

Row | SMILES | IC50 (Influenza B virus) [µg/mL] | CC50 at 48 h [1] [µg/mL] | selectivity ratio [2] | IC50 (Influenza A virus [3]) [µg/mL] | IC50 (Influenza A virus [4]) [µg/mL] | selectivity ratio [5]
1 | C=C(C(=O)OCc1cn(Cc2cccc(Cl)c2)nn1)[C@@H]1CC[C@H](C)[C@@H]2CC(=O)C(C)=C2C1 | 66.7 (≈ 147 µM) | 139 (≈ 305 µM) | 2.1 | > 66.7 | ≥ 66.7 | –
2 | C=C(C(=O)OCc1cn(Cc2ccc(Cl)cc2)nn1)[C@@H]1CC[C@H](C)[C@@H]2CC(=O)C(C)=C2C1 | 12.8 (≈ 28.3 µM) | 66.7 (≈ 147 µM) | 5.2 | > 22.2 | > 22.2 | –
3 | C=C(C(=O)OCc1cn(Cc2cccc(F)c2)nn1)[C@@H]1CC[C@H](C)[C@@H]2CC(=O)C(C)=C2C1 | ≥ 22.2 | 96.2 (≈ 220 µM) | ≥ 4.3 | > 22.2 | > 22.2 | –
4 | C=C(C(=O)OCc1cn(Cc2ccc(F)cc2)nn1)[C@@H]1CC[C@H](C)[C@@H]2CC(=O)C(C)=C2C1 | 8.98 (≈ 20.5 µM) | 66.7 (≈ 152 µM) | 9.1 | > 22.2 | > 22.2 | –
5 | C=C(C(=O)OCc1cn(Cc2ccc(Cl)c(Cl)c2)nn1)[C@@H]1CC[C@H](C)[C@@H]2CC(=O)C(C)=C2C1 | > 7.41 | 22.2 (≈ 45.5 µM) | – | > 7.41 | > 7.41 | –
6 | C=C(C(=O)NCc1cn(Cc2ccccc2C)nn1)[C@@H]1CC[C@H](C)[C@@H]2CC(=O)C(C)=C2C1 | 15 (≈ 34.7 µM) | 66.7 (≈ 154 µM) | 4.55 | > 22.2 | > 22.2 | –
7 | C=C(C(=O)NCc1cn(Cc2cccc(C)c2)nn1)[C@@H]1CC[C@H](C)[C@@H]2CC(=O)C(C)=C2C1 | 11.8 (≈ 27.2 µM) | 66.7 (≈ 154 µM) | 5.7 | > 22.2 | > 22.2 | –
8 | C=C(C(=O)NCc1cn(Cc2ccc(C)cc2)nn1)[C@@H]1CC[C@H](C)[C@@H]2CC(=O)C(C)=C2C1 | 11.8 (≈ 27.2 µM) | 96.2 (≈ 222 µM) | 8.25 | > 22.2 | 17.5 (≈ 40.5 µM) | 5.91
9 | C=C(C(=O)NCc1cn(Cc2ccccc2)nn1)[C@@H]1CC[C@H](C)[C@@H]2CC(=O)C(C)=C2C1 | 11.3 (≈ 27 µM) | 96.2 (≈ 230 µM) | 12.2 | > 22.2 | 17.2 (≈ 41.2 µM) | 5.58
10 | C=C(C(=O)NCc1cn(Cc2cccc(OC)c2)nn1)[C@@H]1CC[C@H](C)[C@@H]2CC(=O)C(C)=C2C1 | 19.7 (≈ 44 µM) | 66.7 (≈ 149 µM) | 3.45 | > 22.2 | 12.8 (≈ 28.6 µM) | 5.2
11 | C=C(C(=O)NCc1cn(Cc2ccc(OC)cc2)nn1)[C@@H]1CC[C@H](C)[C@@H]2CC(=O)C(C)=C2C1 | 11.8 (≈ 26.2 µM) | 96.2 (≈ 214 µM) | 8.25 | > 22.2 | 14 (≈ 31.2 µM) | 10.5
12 | C=C(C(=O)NCc1cn(Cc2ccccc2F)nn1)[C@@H]1CC[C@H](C)[C@@H]2CC(=O)C(C)=C2C1 | > 66.7 | 116 (≈ 265 µM) | – | > 66.7 | > 66.7 | –
13 | C=C(C(=O)OCc1cn(Cc2ccccc2C)nn1)[C@@H]1CC[C@H](C)[C@@H]2CC(=O)C(C)=C2C1 | 18.8 (≈ 43.4 µM) | 46.2 (≈ 107 µM) | 2.55 | > 22.2 | > 22.2 | –
14 | C=C(C(=O)OCc1cn(Cc2ccc(C)cc2)nn1)[C@@H]1CC[C@H](C)[C@@H]2CC(=O)C(C)=C2C1 | ≥ 22.2 | 96.2 (≈ 222 µM) | ≥ 4.32 | > 22.2 | > 22.2 | –
15 | C=C(C(=O)OCc1cn(Cc2ccccc2)nn1)[C@@H]1CC[C@H](C)[C@@H]2CC(=O)C(C)=C2C1 | ≥ 7.41 | 28.6 (≈ 68.2 µM) | ≥ 3.9 | > 7.41 | > 7.41 | –
16 | C=C(C(=O)OCc1cn(Cc2cccc(OC)c2)nn1)[C@@H]1CC[C@H](C)[C@@H]2CC(=O)C(C)=C2C1 | > 22.2 | 96.2 (≈ 214 µM) | – | > 22.2 | > 22.2 | –
